Test results: PubChem BioAssay
Active and inactive are the calls of the source.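 How the source made its calls: active means growth inhibition above a set limit, 3 SD over mean compound inhibition, in both replicates (cut at about 43% in these data); inconclusive means above the limit in only one replicate; inactive means at or below the limit in both replicates.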

assay: Restrictive medium S. cerevisiae growth inhibition, OD615, pilot screen of yeast lifespan reduction project, restrictive growth control (AID 706); details: OD615, 48 h, at 10 µM, hits give high values;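 further: modified DeaD lifespan yeast strain shifted to restrictive glucose medium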
Summary of the method: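 System: modified S. cerevisiae. Buffer or medium: CSMM-D glucose medium. Incubation: 4 h pre-growth plus 48 h compound exposure, 30 °C. Detection: absorbance (optical density) measured at 615 nm.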

Growth inhibition, inactive:
CS(=O)(=O)N(Cc1ccc(C(=O)NCc2ccco2)cc1)c1ccccc1 -0.32%
COc1ccc(N(CC(=O)N2CCN(C)CC2)S(C)(=O)=O)cc1OC -9.76%
Cc1ncc(CO)c2cc(S(=O)(=O)c3ccc(F)cc3)c(=O)oc12 -4.46%
CCN(CC)c1ccc(/C=N/n2c(C)cc(C)cc2=O)cc1 7.67%
COc1ccc(C)cc1NC(=O)c1cc2c(CO)cnc(C)c2oc1=N -10.5%
Cc1cc(C)nc(SCC(=O)Nc2ccc(S(=O)(=O)Nc3onc(C)c3C)cc2)n1 14%
CCCCOC(=O)c1ccc(NS(=O)(=O)c2cc(-c3nnnn3CC)ccc2OC)cc1 2.27%
Cc1oc(-c2ccc(Cl)cc2)nc1CN1CCCC(C(=O)N2CCN(C(=O)c3ccco3)CC2)C1 (stereo not given) -14.5%
COc1ccc(NC(=O)N(Cc2ccc(C)cc2)Cc2ccccn2)c(OC)c1 7.11%
O=C(O)c1ccc(NS(=O)(=O)c2cccc3cccnc23)cc1 7.28%
Cc1c(C(=O)NCc2ccc3c(c2)OCO3)sc2nc(-c3ccc(F)cc3)cn12 -14.9%
Nc1c(S(=O)(=O)c2ccccc2)c2nc3ccccc3nc2n1Cc1ccco1 -16.2%
CCN(CCNC(=O)CCCn1nc(C)n2c(cc3sccc32)c1=O)c1ccccc1 -4.82%
Cc1ccc(N2CC(C(=O)Nc3cccc(F)c3)CC2=O)cc1 (stereo not given) -5.71%
CCOc1ccc(NC(=O)CN2C(=O)COc3ccc(Cl)cc32)cc1 -12.8%
